Data taken from ChEMBL document CHEMBL5543129, “Peptide Inhibitor Targeting the Extraterminal Domain in BRD4 Potently Suppresses Breast Cancer Both In Vitro and In Vivo” (J Med Chem, 2024).
Active and inactive are the calls of the source. No cut-off for these calls is given here. Square brackets hold non-standard residues; d marks the D form. Peptide text beside a SMILES is read from it. Hyp = O=C(O)[C@@H]1C[C@@H](O)CN1; Ahx = NCCCCCC(=O)O

How the values were obtained:
MCF7 [1] = experiment: Downregulation of […] gene expression in human MCF7 cells at 10 uM incubated for 6 hrs by RT-qPCR analysis; format: functional, cell-based
In short: (§1)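 Cells treated with peptide (10 μM) for 6 h; c-Myc, N-myc and CCND1 mRNA measured by RT-qPCR. Three biological repeats.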

MCF7 [2] = experiment: Downregulation of CCND1 gene expression in human MCF7 cells at 10 uM incubated for 6 hrs by RT-qPCR analysis; format: functional, cell-based; in short: as §1
MDA-MB-231 [3] = experiment: Downregulation of CCND1 gene expression in human MDA-MB-231 cells at 10 uM incubated for 6 hrs by RT-qPCR analysis; format: functional, cell-based; in short: as §1
[4] = Downregulation of CCND1 protein expression in human MDA-MB-231 cells assessed as fold change in remaining CCND1 level at 10 uM incubated for 24 hrs by immunoblotting analysis (reference value: 1); format: functional
In short: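 Cells treated with peptide (10 μM) for 24 h. Lysates in Tris/NaCl/EDTA/1% Triton X-100, run on 10% SDS-PAGE and immunoblotted with ECL detection. β-actin as loading control. Three repeats, quantified against untreated cells.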

Mus musculus [5] = experiment: Downregulation of N-myc mRNA expression in BALB/c mouse tumor xenografted with human MCF7 cells at 25 mg/kg, ip administered every 2 days by RT-qPCR analysis; format: functional, organism-based
Mus musculus [6] = experiment: Downregulation of JMJD6 mRNA expression in BALB/c mouse tumor xenografted with human MDA-MB-231 cells at 25 mg/kg, ip administered every 2 days by RT-qPCR analysis; format: functional, organism-based
Mus musculus [7] = experiment: Downregulation of BRD4 mRNA expression in BALB/c mouse tumor xenografted with human MCF7 cells at 25 mg/kg, ip administered every 2 days by RT-qPCR analysis; format: functional, organism-based
MCF7 [8] = experiment: Antiproliferative activity against human MCF7 cells at 10 uM incubated for 1 week in presence of 5 uM JQ1 by CellTiter 96 Aqueous One Solution based assay; format: functional, cell-based; conditions: time 1.0 weeks
In short: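 Cells seeded at 2 × 10^3/well and treated with peptide (10 μM) alone or combined with JQ1 (5 μM), iJMJD6 (10 μM) or ICI (2.5 μM), as the line states. Viability read by MTS reagent, 1 h at 37 °C, A490. Three biological repeats.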

MDA-MB-231 [9] = experiment: Inhibition of cell migration in human MDA-MB-231 cells at 10 uM incubated for 12 hrs by inverted microscopic assay; format: functional, cell-based
In short: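 Cells are seeded at 5 × 10^5/well and scratched at 80–90% confluence. They are kept in serum-free medium with peptide (10 μM); partner agents are JQ1 5 μM, iJMJD6 10 μM, or ICI 2.5 μM. Wound area is imaged by inverted microscope at 0 and 12 or 24 h. Wound closure % = (A0−A1)/A0 × 100. Three biological repeats.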

MDA-MB-231 [10] = experiment: Antitumor activity against human MDA-MB-231 cells xenografted in BALB/c nude mouse assessed as reduction in tumor volume at 12.5 mg/kg, ip administered every 2 days in presence of 50 mg/kg JQ1; format: functional, organism-based
In short: (§2)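 Female BALB/c nude mice given 5 × 10^6 cells sc (MCF7 mice with E2 10^-2 M every 2 days), randomised at ~50 mm3. Peptide 12.5 mg/kg ip (saline) every 2 days, plus JQ1 50 mg/kg ip (DMSO/10% HPBCD 1:10) every 2 days or iJMJD6 12.5 mg/kg ip (DMSO/PBS 1:20). Caliper volume every 2 days; tumours weighed at the end.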

[11] = Toxicity in BALB/c mouse xenografted with human […] cells assessed as change body weight at 12.5 mg/kg, ip administered every 2 days in presence of 50 mg/kg JQ1; format: organism-based; conditions: in vivo, 48 h
In short: (§3)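 Female BALB/c nude mice (4–6 weeks) carried sc MDA-MB-231 xenografts (5 × 10^6 cells) and were randomized at about 50 mm3. Peptide (12.5 mg/kg ip in saline) and JQ1 (50 mg/kg ip, DMSO/10% HPBCD 1:10) were given every 2 days, alone or combined. Body weight was recorded, and heart, liver, spleen, lung and kidney morphology and weight were assessed.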

[12] = Toxicity in BALB/c mouse xenografted with human MDA-MB-231 cells assessed as change in lung morphology at 12.5 mg/kg, ip administered every 2 days in presence of 50 mg/kg JQ1; format: organism-based; conditions: in vivo, 48 h; in short: as §3
[13] = Toxicity in BALB/c mouse xenografted with human MDA-MB-231 cells assessed as change in lung weight at 12.5 mg/kg, ip administered every 2 days in presence of 50 mg/kg JQ1; format: organism-based; conditions: in vivo, 48 h; in short: as §3
[14] = Toxicity in BALB/c mouse xenografted with human MDA-MB-231 cells assessed as change in kidney weight at 12.5 mg/kg, ip administered every 2 days in presence of 50 mg/kg JQ1; format: organism-based; conditions: in vivo, 48 h; in short: as §3
[15] = Toxicity in BALB/c mouse xenografted with human MDA-MB-231 cells assessed as change in spleen weight at 12.5 mg/kg, ip administered every 2 days in presence of 50 mg/kg JQ1; format: organism-based; conditions: in vivo, 48 h; in short: as §3
T47D = experiment: Antiproliferative activity against human T47D cells at 10 uM incubated for 1 week in presence of JMJD6 inhibitor by CellTiter 96 Aqueous One Solution based assay; format: functional, cell-based; conditions: time 1.0 weeks
MCF7 [16] = experiment: Antitumor activity against human MCF7 cells xenografted in BALB/c nude mouse assessed as reduction in tumor weight at 12.5 mg/kg, ip administered every 2 days in presence of 12.5 mg/kg JMJD6 inhibitor; format: functional, organism-based; in short: as §2
[17] = Toxicity in BALB/c mouse xenografted with human MCF7 cells assessed as change in lung at 12.5 mg/kg, ip administered every 2 days in presence of 12.5 mg/kg JMJD6 inhibitor; format: organism-based; conditions: in vivo, 48 h
In short: (§4)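 Female BALB/c nude mice carried MCF7 xenografts (5 × 10^6 cells sc, E2 10–2 M brushed every 2 days) and were randomized at about 50 mm3. Peptide was given at 12.5 mg/kg ip every 2 days, and iJMJD6 (DMSO/PBS 1:20) at 12.5 mg/kg ip every other day, alone or combined. Body and organ weights were recorded.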

[18] = Toxicity in BALB/c mouse xenografted with human MCF7 cells assessed as change in kidney at 12.5 mg/kg, ip administered every 2 days in presence of 12.5 mg/kg JMJD6 inhibitor; format: organism-based; conditions: in vivo, 48 h; in short: as §4
[19] = Downregulation of BRD4 protein expression in BALB/c mouse tumor xenografted with human MCF7 cells assessed as fold change in remaining BRD4 level at 25 mg/kg, ip administered every 2 days by immunoblotting analysis; format: functional
In short: (§5)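 Tumours taken from xenograft mice dosed with peptide at 25 mg/kg ip every 2 days. […] Three repeats.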

[20] = Downregulation of CCND1 protein expression in BALB/c mouse tumor xenografted with human MCF7 cells assessed as fold change in remaining CCND1 level at 25 mg/kg, ip administered every 2 days by immunoblotting analysis; format: functional; in short: as §5
[21] = Downregulation of N-myc protein expression in BALB/c mouse tumor xenografted with human MDA-MB-231 cells assessed as fold change in remaining N-myc level at 25 mg/kg, ip administered every 2 days by immunoblotting analysis; format: functional; in short: as §5

| Compound | Activity (MCF7 [1]) | Activity (MCF7 [2]) | Activity (MDA-MB-231 [3]) | fold change (FC) [4] | Activity (Mus musculus [5]) | Activity (Mus musculus [6]) | Activity (Mus musculus [7]) | Activity (MCF7 [8]) | inhibition (MDA-MB-231 [9]) | Activity (MDA-MB-231 [10]) | Activity [11] | Activity [12] | Activity [13] | Activity [14] | Activity [15] | Activity (T47D) | Activity (MCF7 [16]) | Activity [17] | Activity [18] | fold change (FC) [19] | also measured |
| --- | --- | --- | --- | --- | --- | --- | --- | --- | --- | --- | --- | --- | --- | --- | --- | --- | --- | --- | --- | --- | --- |
| H-YGRKKRRQRRRRNQKFKCGE-OH | Active | Active | Active | 0.67 | Active | inactive | inactive | Active | Active | Active | Non-Toxic | Non-Toxic | Non-Toxic | Non-Toxic | Non-Toxic | Active | Active | Non-Toxic | Non-Toxic | 0.54 | fold change (FC) [20]: 0.11; fold change (FC) [21]: 0.38 |
| CC[C@H](C)[C@H](NC(=O)[C@H](Cc1ccc(O)cc1)NC(=O)[C@@H]1C[C@@H](O)CN1C(=O)[C@H](C)NC(=O)[C@@H](NC(=O)CCCCCNC(=O)[C@H](CCC(=O)O)NC(=O)CNC(=O)[C@H](CS)NC(=O)[C@H](CCCCN)NC(=O)[C@H](Cc1ccccc1)NC(=O)[C@H](CCCCN)NC(=O)[C@H](CCC(N)=O)NC(=O)[C@H](CC(N)=O)NC(=O)[C@H](CCCNC(=N)N)NC(=O)[C@H](CCCNC(=N)N)NC(=O)[C@H](CCCNC(=N)N)NC(=O)[C@H](CCCNC(=N)N)NC(=O)[C@H](CCC(N)=O)NC(=O)[C@H](CCCNC(=N)N)NC(=O)[C@H](CCCNC(=N)N)NC(=O)[C@H](CCCCN)NC(=O)[C@H](CCCCN)NC(=O)[C@H](CCCNC(=N)N)NC(=O)CNC(=O)[C@@H](N)Cc1ccc(O)cc1)[C@@H](C)CC)C(=O)O (H-YGRKKRRQRRRRNQKFKCGE[Ahx]IA[Hyp]YI-OH) | Active | Active | Active | 0.62 | Active | inactive | inactive | Active | Active | Active | Non-Toxic | Non-Toxic | Non-Toxic | Non-Toxic | Non-Toxic | Active | Active | Non-Toxic | Non-Toxic | 0.16 | fold change (FC) [20]: 0.09; fold change (FC) [21]: 0.13 |
